Laboratory results from ChEMBL document CHEMBL1795267, “Synthesis of enantiomerically pure D- and L-bicyclo[3.1.0]hexenyl carbanucleosides and their antiviral evaluation” (Bioorg Med Chem, 2011).
Values after ≈ are worked out from the molar mass of the structure shown. Active and inactive are the calls of the source. The calls are words filed in the database; no cut-off is given here.

What was measured:
MT4 = experiment: Toxicity against human MT4 cells by MTT assay; assay type: cell-based
Method in brief: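 Uninfected MT-4 cells (HTLV-1-carrying T4+ line) at 1.0×10^5 cells/mL in RPMI-1640/10% FBS, gentamycin, 2 mM L-glutamine, run in triplicate alongside infected cultures for 5 days at 37 °C, 5% CO2. Compounds were diluted from DMSO, final DMSO ≤0.5%. Read by MTT (1.5 h), formazan dissolved in acidic 2-propanol, A540/690. CC50 is the concentration reducing viability by 50%.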

Poliovirus 3 = experiment: Antiviral activity against Human poliovirus 3 up to 100 ug/mL; assay type: functional, organism-based
Coxsackievirus B3 = experiment: Antiviral activity against Coxsackie virus B3 up to 100 ug/mL; assay type: functional, organism-based
[1] = system: Human immunodeficiency virus 1; experiment: Antiviral activity against HIV1 3B infected in human MT4 cells […] with HTLV1 assessed as reduction in virus induced cytopathicity measured 5 days post infection by MTT assay; assay type: functional, organism-based; details: Human immunodeficiency virus 1, 3B, MT4, 120 h
Method in brief: (§1)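 MT-4 cells (HTLV-1-carrying human T cells; RPMI-1640, 10% FBS, 2 mM L-glutamine) infected with cell-free HIV-1 IIIB or HIV-2 ROD at 100 TCID50/mL for 1.5 h at 37 °C, then plated at 1.0×10^5 cells/mL with serial compound dilutions (DMSO stock, at most 0.5% DMSO final) in triplicate. Cultured 5 days at 37 °C. Virus-induced cytopathicity read by MTT. IC50 is the concentration giving 50% protection.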

[2] = Selectivity index, ratio of CC50 for human MT4 cells to IC50 for HIV1 3B; assay type: functional
Method in brief: (§2)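 Uninfected MT-4 cells (1.0×10^5 cells/mL) were cultured for 5 days at 37 °C with compound in parallel with the infected cultures. Viability was read by MTT (1.5 h with MTT, formazan dissolved in acidic 2-propanol, absorbance at 540/690 nm). CC50 is the concentration reducing viability of uninfected cells by 50%. Index = CC50/IC50 against the HIV-1 IIIB or HIV-2 ROD MT-4 assay.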

Coxsackievirus B1 = experiment: Antiviral activity against Coxsackie virus B1 up to 100 ug/mL; assay type: functional, organism-based
[3] = system: Human immunodeficiency virus 2; experiment: Antiviral activity against HIV2 ROD infected in human MT4 cells assessed as reduction in virus induced cytopathicity measured 5 days post infection by MTT assay; assay type: functional, organism-based; details: Human immunodeficiency virus 2, ISOLATE ROD, MT4, 120 h; method in brief: as §1
[4] = Selectivity index, ratio of CC50 for human MT4 cells to IC50 for HIV2 ROD; assay type: functional; method in brief: as §2
Human alphaherpesvirus 2 = experiment: Antiviral activity against HSV2; assay type: functional, organism-based
Influenza A virus [5] = experiment: Antiviral activity against influenza A virus H1N1 Taiwan up to 100 ug/mL; assay type: functional, organism-based
Influenza B virus = experiment: Antiviral activity against influenza B virus Panama up to 100 ug/mL; assay type: functional, organism-based
[6] = system: Feline infectious peritonitis virus; experiment: Antiviral activity against Feline infectious peritonitis virus WSU up to 100 ug/mL; assay type: functional
Feline coronavirus = experiment: Antiviral activity against Feline coronavirus WSU up to 100 ug/mL; assay type: functional, organism-based
Influenza A virus [7] = experiment: Antiviral activity against Influenza A virus H3N2 Johannesburg up to 100 ug/mL; assay type: functional, organism-based

SMILES: Nc1ncnc2c1ncn2[C@H]1C=C[C@]2(CO)C[C@H]12
- CC50 (MT4): > 100 µg/mL
- inhibition (Poliovirus 3): inactive
- inhibition (Coxsackievirus B3): inactive
- IC50 [1]: 40.5 µg/mL (≈ 166 µM)
- Ratio CC50/IC50 [2]: >2.47
- inhibition (Coxsackievirus B1): inactive

SMILES: Nc1ccn([C@H]2C=C[C@]3(CO)C[C@H]23)c(=O)n1
- CC50 (MT4): 61.8 µg/mL (≈ 282 µM)
- IC50 [3]: > 61.8 µg/mL
- inhibition (Poliovirus 3): inactive
- Ratio CC50/IC50 [4]: <1
- inhibition (Coxsackievirus B3): inactive
- IC50 [1]: > 61.8 µg/mL
- Ratio CC50/IC50 [2]: <1
- inhibition (Coxsackievirus B1): inactive

SMILES: Nc1ncnc2c1ncn2[C@@H]1C=C[C@@]2(CO)C[C@@H]12
- IC50 [3]: > 100 µg/mL
- inhibition (Poliovirus 3): inactive
- inhibition (Coxsackievirus B3): inactive
- IC50 [1]: > 100 µg/mL
- inhibition (Coxsackievirus B1): inactive

SMILES: Cc1cn([C@@H]2C=C[C@@]3(CO)C[C@@H]23)c(=O)[nH]c1=O
- IC50 (Human alphaherpesvirus 2): 59.2 µg/mL (≈ 253 µM)
- CC50 (MT4): > 100 µg/mL
- inhibition (Influenza A virus [5]): inactive
- inhibition (Influenza B virus): inactive
- IC50 [3]: 2.27 µg/mL (≈ 9.69 µM)
- inhibition (Poliovirus 3): inactive
- inhibition [6]: inactive
- inhibition (Feline coronavirus): inactive
- Ratio CC50/IC50 [4]: >44.05
- inhibition (Coxsackievirus B3): inactive
- IC50 [1]: 1.18 µg/mL (≈ 5.02 µM)
- inhibition (Influenza A virus [7]): inactive
- Ratio CC50/IC50 [2]: >85.09
- inhibition (Coxsackievirus B1): inactive

SMILES: Nc1nc(O)c2ncn([C@@H]3C=C[C@@]4(CO)C[C@@H]34)c2n1
- CC50 (MT4): > 100 µg/mL
- IC50 [3]: > 100 µg/mL
- inhibition (Poliovirus 3): inactive
- inhibition (Coxsackievirus B3): inactive
- IC50 [1]: > 100 µg/mL
- inhibition (Coxsackievirus B1): inactive

SMILES: O=c1ccn([C@@H]2C=C[C@@]3(CO)C[C@@H]23)c(=O)[nH]1
- inhibition (Poliovirus 3): inactive
- inhibition (Coxsackievirus B3): inactive
- IC50 [1]: > 100 µg/mL
- inhibition (Coxsackievirus B1): inactive

SMILES: Nc1ccn([C@@H]2C=C[C@@]3(CO)C[C@@H]23)c(=O)n1
- CC50 (MT4): > 100 µg/mL
- IC50 [3]: > 100 µg/mL
- inhibition (Poliovirus 3): inactive
- inhibition (Coxsackievirus B3): inactive
- IC50 [1]: > 100 µg/mL
- inhibition (Coxsackievirus B1): inactive

SMILES: Cc1cn([C@H]2C=C[C@]3(CO)C[C@H]23)c(=O)[nH]c1=O
- CC50 (MT4): 8.558 µg/mL (≈ 36.5 µM)
- IC50 [3]: 0.112 µg/mL (≈ 0.478 µM)
- inhibition (Poliovirus 3): inactive
- Ratio CC50/IC50 [4]: 76
- inhibition (Coxsackievirus B3): inactive
- IC50 [1]: 0.033 µg/mL (≈ 0.141 µM)
- Ratio CC50/IC50 [2]: 263
- inhibition (Coxsackievirus B1): inactive

SMILES: O=c1nc(O)ccn1[C@H]1C=C[C@]2(CO)C[C@H]12
- CC50 (MT4): > 100 µg/mL
- IC50 [3]: > 100 µg/mL
- inhibition (Poliovirus 3): inactive
- inhibition (Coxsackievirus B3): inactive
- IC50 [1]: > 100 µg/mL
- inhibition (Coxsackievirus B1): inactive

SMILES: O=c1[nH]cnc2c1ncn2[C@H]1CC[C@@H](CO)O1 [DIDANOSINE]
- CC50 (MT4): > 100 µg/mL
- IC50 [3]: 5.76 µg/mL (≈ 24.4 µM)
- Ratio CC50/IC50 [4]: >17.38
- IC50 [1]: 2.31 µg/mL (≈ 9.78 µM)
- Ratio CC50/IC50 [2]: >43.29

SMILES: Nc1ccn([C@H]2CC[C@@H](CO)O2)c(=O)n1 [ZALCITABINE]
- CC50 (MT4): 10.66 µg/mL (≈ 50.5 µM)
- IC50 [3]: 0.04 µg/mL (≈ 0.189 µM)
- Ratio CC50/IC50 [4]: 266.7
- IC50 [1]: 0.043 µg/mL (≈ 0.204 µM)
- Ratio CC50/IC50 [2]: 248.73
